# Results published in article PMC6726529 (Clinical cancer research : an official journal of the …, 2019).
# Key:
# lymphoma cell lines = experiment: Synergy in cell viability assay by excess over bliss; format: cell-based; conditions: for synergy in combination with romidepsin: EZH2 inhibitor combined with romidepsin (Supplementary Fig S3)
# [1] = mouse, in vivo; for median Cmax: ip
# H3K27 = H3K27 acetylation/methylation in HEK 293T cells; format: cell-based; conditions: single agent exposure
# Method in brief: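 HEK293 cells were transfected in OPTI-MEM with a human HDAC2 shRNA or scramble plasmid using Lipofectamine 3000. They were puromycin-selected and monitored for GFP by flow cytometry and fluorescence microscopy until a stable line formed. The stable HDAC2-knockdown or scramble cells were then exposed to an EZH2 inhibitor test compound, and H3K27 methylation status was assessed.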
# SU-DHL-10 = experiment: Cell viability assay, single agent IC50; format: cell-based; conditions: Homo sapiens, SU-DHL10, 72 h, read-out: in vitro IC50 of romidepsin in SU-DHL-10
# [2] = prior work, combination therapy alisertib + romidepsin; cited from earlier work
# B-cell lymphomas = conditions: phase I clinical trial; cited from earlier work
SMILES,synergy in combination with romidepsin (lymphoma cell lines),Cmax translated to molar concentration [1] [nM],median Cmax [1] [ng/mL],other results
Nc1ccc(-c2cccs2)cc1NC(=O)c1ccc2nc(N3CCNCC3)ccc2c1 [ACY957],,,,"synergy in combination with GSK126 (EOB) (lymphoma cell lines; ACY957 combined with GSK126, 4 GC-DLBCL cell lines): synergistic"
COc1cc(C)[nH]c(=O)c1CNC(=O)c1c(C)n([C@H](C)C2CCN(CC(F)(F)F)CC2)c2ccccc12 [CPI-1205],demonstrated synergy,,,
CCN(c1cc(C#CCN2CCOCC2)cc(C(=O)NCc2c(C)cc(C)[nH]c2=O)c1C)[C@H]1CC[C@H](N(C)CCOC)CC1 [EPZ011989],demonstrated synergy,,,
CC[C@H](C)n1cc(C)c2c(C(=O)NCc3c(C)cc(C)[nH]c3=O)cc(-c3ccc(N4CCNCC4)nc3)cc21 [GSK126],,3150,1657.5 ± 413.6,serum AUC0-last [1]: 2828.57 ng·h/mL; status of acetylation or methylation of H3K27 (H3K27): did not significantly change
C/C=C1\NC(=O)[C@H]2CSSCC/C=C/[C@H](CC(=O)N[C@H](C(C)C)C(=O)N2)OC(=O)[C@H](C(C)C)NC1=O [romidepsin],,180,98.24 ± 62.50,IC50 (SU-DHL-10): 2.59 nM; intratumor levels after combination of alisertib and romidepsin [2]: below the level of detection
CCN(c1cc(-c2ccc(CN3CCOCC3)cc2)cc(C(=O)NCc2c(C)cc(C)[nH]c2=O)c1C)C1CCOCC1 [tazemetostat],,,,overall response rate (B-cell lymphomas): 38%
